{"data": "Results of several laboratories", "SIRT5": "NAD-dependent protein deacylase sirtuin-5, mitochondrial (SIRT5, Homo sapiens, UniProt Q9NXA8)", "PKN1": "Serine/threonine-protein kinase N1 (PKN1, Homo sapiens, UniProt Q16512)", "CA9": "Carbonic anhydrase 9 (CA9, Homo sapiens, UniProt Q16790)", "PRSS1": "Serine protease 1 (PRSS1, Bos taurus, UniProt P00760)", "MCL1": "Induced myeloid leukemia cell differentiation protein Mcl-1 (MCL1, Homo sapiens, UniProt Q07820)"}
{"SMILES": "O=C(O)CCNC(=S)NCCCC[C@H](NS(=O)(=O)c1cccc(F)c1)C(=O)N[C@@H](Cc1c[nH]c2ccccc12)C(=O)NC1CCC1", "target": "SIRT5", "read-out": "enzyme activity", "mode": "inhibitor", "technique": "fluorescence", "IC50": "93 nM"}
{"SMILES": "CCOCc1nc(O)c(-c2nnc(Cc3ccc(Cl)cn3)o2)c(O)c1-c1c(OC)cccc1OC", "target": "Histamine H1 receptor (HRH1, Homo sapiens, UniProt P35367)", "read-out": "ligand displacement", "technique": "radioligand", "IC50": "> 30000 nM"}
{"SMILES": "CC[C@@H](C(=O)Nc1ccc(C(N)=O)c(F)c1)n1cc(OC)c(-c2cc(Cl)ccc2-n2cc(C(F)(F)F)nn2)cc1=O", "target": "Urokinase-type plasminogen activator (PLAU, Homo sapiens, UniProt P00749)", "read-out": "enzyme activity", "mode": "inhibitor", "IC50": "> 10000 nM"}
{"SMILES": "O=C(c1ccc(Nc2nccc(-c3cc4ccccc4s3)n2)cc1)N1CCC(N2CCCC2)CC1", "target": "PKN1", "read-out": "enzyme activity", "mode": "inhibitor", "IC50": "49 nM"}
{"SMILES": "CN(C)c1ccc(/C=C2/SC(Nc3ccc(S(N)(=O)=O)cc3)=NC2=O)cc1", "target": "CA9", "read-out": "enzyme activity", "mode": "inhibitor", "IC50": "76.1 nM"}
{"SMILES": "Cc1nc2ccc(Br)cc2c(=O)n1/N=C/c1ccc(C(=O)O)cc1", "target": "PRSS1", "read-out": "enzyme activity", "mode": "inhibitor", "IC50": "213000 nM"}
{"SMILES": "NS(=O)(=O)c1ccc(CCNC(=O)Nc2ccc(NC(=O)c3ccc(Cl)cc3)cc2)cc1", "target": "CA9", "read-out": "enzyme activity", "mode": "inhibitor", "IC50": "96 nM"}
{"SMILES": "CC(C)c1cc(CNc2nc(Nc3cc(C4CC4)[nH]n3)cc(N3CCN(C)CC3)n2)on1", "target": "PKN1", "read-out": "enzyme activity", "mode": "inhibitor", "IC50": "20 nM"}
{"SMILES": "COc1cc(/C=N/n2c(C)nc3ccc(Br)cc3c2=O)ccc1O", "target": "PRSS1", "read-out": "enzyme activity", "mode": "inhibitor", "IC50": "46400 nM"}
{"SMILES": "CN/C(=N/CCSCc1nc[nH]c1C)NC#N", "target": "Solute carrier family 22 member 7 (SLC22A7, Homo sapiens, UniProt Q9Y694)", "read-out": "transporter uptake", "mode": "inhibitor", "IC50": "22000 nM"}
{"SMILES": "COC(=O)C1CCCCN1C(=O)c1cccc(NC(=O)CSc2ccc(S(N)(=O)=O)cc2)c1 (stereo not drawn)", "target": "CA9", "read-out": "enzyme activity", "mode": "inhibitor", "IC50": "91 nM"}
{"SMILES": "COc1ccc2cc(/C=N/n3c(C)nc4ccc(Br)cc4c3=O)ccc2c1", "target": "PRSS1", "read-out": "enzyme activity", "mode": "inhibitor", "IC50": "40700 nM"}
{"SMILES": "NS(=O)(=O)c1ccc(NC(=O)COC(=O)c2c3c(nc4ccccc24)C(=Cc2ccco2)CCC3)cc1", "target": "CA9", "read-out": "enzyme activity", "mode": "inhibitor", "IC50": "96 nM"}
{"SMILES": "O=C(NO)c1ccc(CN(c2cnccn2)c2cnccn2)cc1", "target": "SIRT5", "read-out": "enzyme activity", "mode": "inhibitor", "IC50": "> 10000 nM"}
{"SMILES": "N#CCNC(=O)c1ccc(-c2ccnc(Nc3ccc(N4CCOCC4)cc3)n2)cc1", "target": "PKN1", "read-out": "enzyme activity", "mode": "inhibitor", "IC50": "278 nM"}
{"SMILES": "COc1ccc2c(Oc3ccc4c(C(=O)Nc5ccccc5N)cccc4c3)ccnc2c1", "target": "Inward rectifier potassium channel 2 (KCNJ2, Homo sapiens, UniProt P63252)", "read-out": "ion current", "mode": "inhibitor", "IC50": "> 10000 nM"}
{"SMILES": "CCNC(=O)[C@H](CCCNC(=N)CCl)NC(=O)c1ccccc1", "target": "Protein-arginine deiminase type-4 (PADI4, Homo sapiens, UniProt Q9UM07)", "read-out": "enzyme activity", "mode": "inhibitor", "IC50": "4100 nM"}
{"SMILES": "CN(C)Cc1ccc(N2CCN(C(=O)c3ccc(Cl)c(S(N)(=O)=O)c3)CC2)nc1", "target": "CA9", "read-out": "enzyme activity", "mode": "inhibitor", "IC50": "5700 nM"}
{"SMILES": "O=C1NC(=O)C(c2cnc3ccccn23)=C1c1cn2c3c(cc(F)cc13)CN(C(=O)N1CCCCC1)CC2", "target": "PKN1", "read-out": "enzyme activity", "mode": "inhibitor", "IC50": "108 nM"}
{"SMILES": "CNC(=O)c1cc2c(Oc3ccc(NC(=O)C4(C(=O)Nc5ccc(F)cc5)CC4)cc3)ccnc2cc1OC", "target": "Tyrosine-protein kinase HCK (HCK, Homo sapiens, UniProt P08631)", "read-out": "enzyme activity", "mode": "inhibitor", "technique": "radiometric", "IC50": "24 nM"}
{"SMILES": "COc1cc(/C=N/n2c(C)nc3ccc(C)cc3c2=O)cc([N+](=O)[O-])c1O", "target": "PRSS1", "read-out": "enzyme activity", "mode": "inhibitor", "IC50": "55700 nM"}
{"SMILES": "Cc1cc(Nc2cc(CN3CCOCC3)c3nc(C)c(Cc4ccc(Cl)cc4F)n3n2)n[nH]1", "target": "PKN1", "read-out": "enzyme activity", "mode": "inhibitor", "IC50": "4070 nM"}
{"SMILES": "CC(OC(=O)C1CCCN(C(=O)c2ccc(Cl)cc2)C1)C(=O)Nc1ccc(S(N)(=O)=O)cc1 (stereo not drawn)", "target": "CA9", "read-out": "enzyme activity", "mode": "inhibitor", "IC50": "42.7 nM"}
{"SMILES": "Cc1ccc(S(=O)(=O)N=C2C=C(Sc3nnc[nH]3)C(=O)c3ccccc32)cc1", "target": "MCL1", "read-out": "ligand displacement", "technique": "FP", "IC50": "450 nM"}
{"SMILES": "CN1CCC(Nc2nc(Nc3ccc(Oc4ccccc4)cc3)c3c(=O)[nH]cc(Br)c3n2)CC1", "target": "PKN1", "read-out": "enzyme activity", "mode": "inhibitor", "IC50": "101 nM"}
{"SMILES": "COc1ccc(C2=NN(C3CCCCCC3)C(=O)[C@@H]3CC=CC[C@H]23)cc1-c1ccc(C(N)=O)cc1 (relative stereo)", "target": "3',5'-cyclic-AMP phosphodiesterase 4C (PDE4C, Homo sapiens, UniProt Q08493)", "read-out": "enzyme activity", "mode": "inhibitor", "IC50": "501 nM"}
{"SMILES": "CC1Cc2c(-c3cn(C)nn3)cccc2N1Cc1ccoc1C(=O)Nc1ccc(S(N)(=O)=O)cc1 (stereo not drawn)", "target": "CA9", "read-out": "enzyme activity", "mode": "inhibitor", "IC50": "11.2 nM"}
{"SMILES": "COc1cc2c(c(OC)c1OC)-c1c(cc3c(c1OC)OCO3)[C@H](OC(=O)c1ccccc1)[C@@](C)(O)[C@@H](C)C2", "target": "Cytochrome P450 3A5 (CYP3A5, Homo sapiens, UniProt P20815)", "read-out": "enzyme activity", "mode": "inhibitor", "time": "15 min", "pH": "pH 7.4", "IC50": "590 nM"}
{"SMILES": "CN1CCN(c2ccc(Nc3ncc4cc(C#N)c(=O)n(C5CCCC5)c4n3)cc2)CC1", "target": "PKN1", "read-out": "enzyme activity", "mode": "inhibitor", "IC50": "7050 nM"}
{"SMILES": "CCCC[C@H](NC(=O)[C@H](C)c1c(C)[nH]c2ccc(O)cc12)c1ncc(-c2cc3ccccc3nc2OC)[nH]1", "target": "Histone deacetylase 9 (HDAC9, Homo sapiens, UniProt Q9UKV0)", "read-out": "enzyme activity", "mode": "inhibitor", "IC50": "> 45000 nM"}
{"SMILES": "NS(=O)(=O)c1ccc(NC(=O)COC(=O)C(=Cc2cccs2)c2cccs2)cc1", "target": "CA9", "read-out": "enzyme activity", "mode": "inhibitor", "IC50": "322 nM"}
{"SMILES": "CCc1ccc(/C=N/n2c(C)nc3ccc(C)cc3c2=O)s1", "target": "PRSS1", "read-out": "enzyme activity", "mode": "inhibitor", "IC50": "224000 nM"}
{"SMILES": "NS(=O)(=O)c1cc(NC(=O)CCc2nnc(-c3ccc(Cl)cc3)o2)ccc1O", "target": "CA9", "read-out": "enzyme activity", "mode": "inhibitor", "IC50": "30.2 nM"}
{"SMILES": "O=c1c(O)c(-c2ccc(O)c(O)c2)oc2cc(O)cc(O)c12", "target": "Sulfotransferase 1A1 (SULT1A1, Homo sapiens, UniProt P50225)", "read-out": "enzyme activity", "mode": "inhibitor", "IC50": "529 nM"}
{"SMILES": "O=C(NS(=O)(=O)c1ccc(COc2ccccc2)cc1)c1cccc(-c2cc(Cl)cc(Cl)c2)c1", "target": "MCL1", "read-out": "ligand displacement", "technique": "FP", "IC50": "5100 nM"}
{"SMILES": "Cc1c[nH]c2nc(Nc3ccc(N4CCN(C)CC4)c(F)c3)nc(-c3cccc(CC#N)c3)c12", "target": "PKN1", "read-out": "enzyme activity", "mode": "inhibitor", "IC50": "187 nM"}
{"SMILES": "CC(C)C[C@H](NC(=O)[C@H]1O[C@@H]1C(=O)O)C(=O)NCCCCN=C(N)N", "target": "Cathepsin L2 (CTSV, Homo sapiens, UniProt O60911)", "read-out": "enzyme activity", "mode": "inhibitor", "IC50": "5.41 nM"}
{"SMILES": "Clc1ccc(C2(c3ccc(-c4cn[nH]c4)cc3)CCNCC2)cc1", "target": "PKN1", "read-out": "enzyme activity", "mode": "inhibitor", "IC50": "49 nM"}
{"SMILES": "CC(NC(=O)c1ccccc1/N=C/c1c(O)ccc2ccccc12)c1ccccc1 (stereo not drawn)", "target": "SIRT5", "read-out": "enzyme activity", "mode": "inhibitor", "technique": "HPLC", "IC50": "> 100000 nM"}
